Measurements as given in ChEMBL document CHEMBL1134558, “Discovery of estrogen sulfotransferase inhibitors from a purine library screen” (J Med Chem, 2001).

molecular target: T1, Sulfotransferase 1E1 (Mus musculus, UniProt P49891); experiment: Inhibition of estrogen sulfotransferase (EST) in TLC radiolabel transfer assay
T1 sequence (P49891 whole entry): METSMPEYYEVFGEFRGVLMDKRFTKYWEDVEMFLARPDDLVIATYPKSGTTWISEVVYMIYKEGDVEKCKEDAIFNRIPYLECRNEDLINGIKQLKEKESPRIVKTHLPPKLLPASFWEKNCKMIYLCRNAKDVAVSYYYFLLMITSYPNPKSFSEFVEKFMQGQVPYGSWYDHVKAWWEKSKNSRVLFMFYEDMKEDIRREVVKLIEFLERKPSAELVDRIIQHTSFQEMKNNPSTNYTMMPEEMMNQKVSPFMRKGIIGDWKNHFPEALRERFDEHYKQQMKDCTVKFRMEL
Method in brief: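 Murine EST expressed and purified as an N-terminal GST fusion. Transfer of ³⁵S-sulfate from ³⁵S-PAPS to estrone acceptor; extent of reaction measured by TLC separation and phosphorimaging. IC50 values taken from this radiolabel transfer assay. In the screen each compound was tested at 100 μM, with >70% inhibition scored as a hit.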

SMILES	IC50 [µM]
COc1ccc(CNc2nc(N3CCN(C)CC3)nc3c2ncn3C(C)C)cc1	80
Cn1cnc2c(NCc3ccccc3N)nc(NCC(N)=O)nc21	30
CC(O)CNc1nc(NCC(N)=O)nc2c1ncn2C (configuration not stated)	60
Cn1cnc2c(NCc3ccc(Cl)cc3)nc(NCC(N)=O)nc21	35
COc1ccc(CNc2nc(NCc3ccccc3)nc3c2ncn3CCO)cc1	30
Cn1cnc2c(N(CCO)CCO)nc(NCC(N)=O)nc21	> 200
Cn1cnc2c(NCc3cc(Cl)cc(Cl)c3)nc(NCC(N)=O)nc21	60

Next, values leading:

IC50 [µM]	SMILES
100	Cn1cnc2c(N(CCO)CCNCCO)nc(NCC(N)=O)nc21
0.5	COc1ccc(CNc2nc(N3CCCCCC3)nc3c2ncn3C(C)C)cc1
60	COc1ccc(CNc2nc(N[C@H](CO)CC(C)C)nc3c2ncn3C(C)C)cc1
> 200	O=[N+]([O-])c1ccc(CNc2nc(NCC3CCCCC3)c3ncn(CCO)c3n2)cc1
72	CC(C)n1cnc2c(NCc3ccc(N)cc3)nc(NCCCCC(=O)C3CSC(=O)N3)nc21 (configuration not stated)
